1 compound from ChEMBL document CHEMBL4334471, “Discovery of 1,8-disubstituted-[1,2,3]triazolo[4,5-c]quinoline derivatives as a new class of Hippo signaling pathway inhibitors” (Bioorg Med Chem Lett, 2019) can be followed below.

One assay concerns A549. The assay can be described thus: Inhibition of hippo signalling protein in human A549 cells cotransfected with CTGF promoter-driven firefly luciferase and CMV promoter-driven renilla luciferase gene incubated for 24 hrs by dual-luciferase gene assay. Type of assay: cell-based. Summed up:
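Dual-luciferase reporter read-out in A549-CTGF cells after 24 h culture with compound. Firefly luciferase is expressed relative to DMSO-treated cells, set as 1. Screening used 10 µM. Values are mean ± SEM of three independent experiments.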

A further assay is filed under the species Mus musculus. Description: Inhibition of mouse Arg M982V/A562 mutant (27 to end residues) assessed as residual activity at 10 uM using EAIYAAPFAKKK as substrate incubated for 40 mins in presence of [gamma-33ATP] by scintillation counting based radiometry assay relative to control.
For assay [1], the system named is Tyrosine-protein kinase receptor UFO (Homo sapiens), P30530 [Q764R]. The assay can be described thus: Inhibition of recombinant human Axl Q764R mutant (473 to end residues) assessed as residual activity at 10 uM using KKSRGDYMTMQIG as substrate incubated for 40 mins in presence of [gamma-33ATP] by scintillation counting based radiometry assay relative to control.
Chain of Tyrosine-protein kinase receptor UFO (Homo sapiens), P30530 [Q764R] (P30530 whole entry Q764R): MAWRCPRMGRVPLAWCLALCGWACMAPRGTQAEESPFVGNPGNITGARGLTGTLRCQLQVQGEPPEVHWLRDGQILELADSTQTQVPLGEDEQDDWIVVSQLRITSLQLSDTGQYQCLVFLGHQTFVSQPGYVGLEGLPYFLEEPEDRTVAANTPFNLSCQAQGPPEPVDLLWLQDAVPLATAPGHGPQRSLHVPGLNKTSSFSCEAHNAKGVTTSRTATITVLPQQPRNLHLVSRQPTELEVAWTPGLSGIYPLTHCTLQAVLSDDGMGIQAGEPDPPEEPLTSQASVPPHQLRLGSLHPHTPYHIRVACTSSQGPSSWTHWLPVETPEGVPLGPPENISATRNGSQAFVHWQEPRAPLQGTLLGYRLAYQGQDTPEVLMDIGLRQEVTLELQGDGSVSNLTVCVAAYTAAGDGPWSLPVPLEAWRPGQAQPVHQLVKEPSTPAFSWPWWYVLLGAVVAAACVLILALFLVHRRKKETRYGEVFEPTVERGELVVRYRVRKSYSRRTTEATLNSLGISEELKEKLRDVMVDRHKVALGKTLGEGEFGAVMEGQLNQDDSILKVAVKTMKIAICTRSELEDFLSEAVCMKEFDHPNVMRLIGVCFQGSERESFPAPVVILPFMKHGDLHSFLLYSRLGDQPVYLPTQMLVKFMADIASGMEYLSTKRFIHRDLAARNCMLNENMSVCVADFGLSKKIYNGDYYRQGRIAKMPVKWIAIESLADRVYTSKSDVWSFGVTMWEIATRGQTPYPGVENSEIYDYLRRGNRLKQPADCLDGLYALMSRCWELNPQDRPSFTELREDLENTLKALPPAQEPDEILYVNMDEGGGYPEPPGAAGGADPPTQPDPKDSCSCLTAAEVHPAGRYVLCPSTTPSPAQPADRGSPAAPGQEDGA

The target in assay [2] is Bone morphogenetic protein receptor type-2 (Homo sapiens) (UniProt Q13873). Description: Inhibition of recombinant human BMPR2 (172 to 734 residues) assessed as residual activity at 10 uM using myelin basic protein as substrate incubated for 120 mins in presence of [gamma-33ATP] by scintillation counting based radiometry assay relative to control.
In assay [3] the target is Calcium/calmodulin-dependent protein kinase type II subunit delta (Homo sapiens) (UniProt Q13557). Description: Inhibition of recombinant full length human CaMK2delta assessed as residual activity at 10 uM using […] incubated for 40 mins in presence of [gamma-33ATP] by scintillation counting based radiometry assay relative to control.
In assay [4] the target is Cyclin-dependent kinase 1/cyclin B1 (Homo sapiens) (UniProt P06493+P14635). The assay can be described thus: Inhibition of recombinant full length human CDK1/CyclinB assessed as residual activity at 10 uM using Histone H1 as substrate incubated for 40 mins in presence of [gamma-33ATP] by scintillation counting based radiometry assay relative to control. Type of assay: protein-complex assay.
Chain of Cyclin-dependent kinase 1/cyclin B1 (Homo sapiens) (P06493 whole entry, looked up): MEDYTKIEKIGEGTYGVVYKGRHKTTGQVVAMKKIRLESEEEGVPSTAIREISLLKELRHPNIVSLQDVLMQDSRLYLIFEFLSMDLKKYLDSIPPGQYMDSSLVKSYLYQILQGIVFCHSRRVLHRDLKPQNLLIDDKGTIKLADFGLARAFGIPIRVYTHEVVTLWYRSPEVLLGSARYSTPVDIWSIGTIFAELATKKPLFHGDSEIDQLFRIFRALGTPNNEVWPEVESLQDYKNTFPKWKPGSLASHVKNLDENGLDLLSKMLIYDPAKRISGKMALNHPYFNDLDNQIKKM
Chain of Cyclin-dependent kinase 1/cyclin B1 (Homo sapiens) (P14635 whole entry, looked up): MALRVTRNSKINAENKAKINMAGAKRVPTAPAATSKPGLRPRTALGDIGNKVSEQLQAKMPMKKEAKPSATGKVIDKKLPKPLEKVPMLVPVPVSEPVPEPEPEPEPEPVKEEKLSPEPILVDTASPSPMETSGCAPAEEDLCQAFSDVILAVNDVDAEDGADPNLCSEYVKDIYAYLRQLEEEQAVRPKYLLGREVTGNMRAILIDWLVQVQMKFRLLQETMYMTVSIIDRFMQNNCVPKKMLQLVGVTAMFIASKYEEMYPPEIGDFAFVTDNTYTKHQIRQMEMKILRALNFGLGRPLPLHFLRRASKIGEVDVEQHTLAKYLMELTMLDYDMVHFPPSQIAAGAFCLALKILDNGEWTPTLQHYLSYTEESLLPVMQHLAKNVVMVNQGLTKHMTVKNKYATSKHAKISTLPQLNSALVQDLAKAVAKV

The target of assay [5] is Dual specificity protein kinase CLK4 (Homo sapiens) (UniProt Q9HAZ1). The assay can be described thus: Inhibition of recombinant human CLK4 (128 to end residues) assessed as residual activity at 10 uM using YRRAAVPPSPSLSRHSSPHQS(p)EDEEE as substrate incubated 40 mins in presence of [gamma-33ATP] by scintillation counting based radiometry assay relative to control.
Chain of Dual specificity protein kinase CLK4 (Homo sapiens) (Q9HAZ1 whole entry, looked up): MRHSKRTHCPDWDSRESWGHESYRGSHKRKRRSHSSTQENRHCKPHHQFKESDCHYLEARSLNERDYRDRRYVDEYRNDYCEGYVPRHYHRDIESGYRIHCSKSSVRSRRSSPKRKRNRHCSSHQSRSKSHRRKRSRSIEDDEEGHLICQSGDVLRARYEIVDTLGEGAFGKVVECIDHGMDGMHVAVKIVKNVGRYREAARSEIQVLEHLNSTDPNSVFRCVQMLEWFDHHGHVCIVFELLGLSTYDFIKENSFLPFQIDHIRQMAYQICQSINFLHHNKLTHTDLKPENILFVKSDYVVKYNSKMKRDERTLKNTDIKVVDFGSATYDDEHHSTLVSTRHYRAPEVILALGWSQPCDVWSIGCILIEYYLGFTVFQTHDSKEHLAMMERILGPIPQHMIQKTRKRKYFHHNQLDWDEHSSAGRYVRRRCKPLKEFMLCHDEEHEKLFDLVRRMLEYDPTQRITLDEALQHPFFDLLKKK
Assay [6] deals with Mast/stem cell growth factor receptor Kit (Homo sapiens), P10721 [V560G]. Description: Inhibition of recombinant human C-Kit V560G mutant (544 to end residues) assessed as residual activity at 10 uM poly(Glu, Tyr) 4:1 as substrate incubated 40 mins in presence of [gamma-33ATP] by scintillation counting based radiometry assay relative to control.
For assay [7], the target named is Serine/threonine-protein kinase DCLK2 (Homo sapiens) (UniProt Q8N568). The assay can be described thus: Inhibition of recombinant human DCAMKL2 (376 to end residues) assessed as residual activity at 10 uM using KKLNRTLSFAEPG as substrate at 40 mins in presence of [gamma-33ATP] by scintillation counting based radiometry assay relative to control.
For assay [8], the target named is Serine/threonine-protein kinase DCLK3 (Homo sapiens) (UniProt Q9C098). Description: Inhibition of recombinant human DCAMKL3 (345 to end residues) assessed as residual activity at 10 uM using KKLNRTLSFAEPG as substrate at 40 mins in presence of [gamma-33ATP] by scintillation counting based radiometry assay relative to control.
The target in assay [9] is Tyrosine-protein kinase Fes/Fps (Homo sapiens) (UniProt P07332). The assay can be described thus: Inhibition of recombinant human FES (2 to end residues) assessed as residual activity at 10 uM using poly(Glu, Tyr) 4:1 as substrate at 40 mins in presence of [gamma-33ATP] by scintillation counting based radiometry assay relative to control.
The target in assay [10] is Tyrosine-protein kinase HCK (Homo sapiens) (UniProt P08631). The assay can be described thus: Inhibition of human HCK (230 to 497 residues) assessed as residual activity at 10 uM using Cdc2 peptide as substrate after 40 mins by [gamma-33ATP] radiometric assay relative to control.
Chain of Tyrosine-protein kinase HCK (Homo sapiens) (P08631 2-526 limits assumed): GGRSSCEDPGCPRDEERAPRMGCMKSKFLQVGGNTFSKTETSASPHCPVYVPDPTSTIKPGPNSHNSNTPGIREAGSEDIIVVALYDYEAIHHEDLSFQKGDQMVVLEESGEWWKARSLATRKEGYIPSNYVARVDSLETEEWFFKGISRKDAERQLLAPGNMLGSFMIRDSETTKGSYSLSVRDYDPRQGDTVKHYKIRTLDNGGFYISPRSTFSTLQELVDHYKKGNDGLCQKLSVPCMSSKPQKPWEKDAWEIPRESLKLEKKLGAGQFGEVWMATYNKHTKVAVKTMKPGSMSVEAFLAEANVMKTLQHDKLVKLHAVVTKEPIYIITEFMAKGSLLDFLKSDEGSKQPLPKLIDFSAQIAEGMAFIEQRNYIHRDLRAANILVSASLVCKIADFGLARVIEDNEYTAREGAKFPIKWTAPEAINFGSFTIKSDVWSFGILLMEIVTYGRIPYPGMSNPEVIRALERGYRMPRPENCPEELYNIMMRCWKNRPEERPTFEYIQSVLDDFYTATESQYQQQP
Assay [11] deals with Mitogen-activated protein kinase kinase kinase 3 (Homo sapiens) (UniProt Q99759). Description: Inhibition of recombinant full length human MEKK3 assessed as residual activity at 10 uM using myelin basic protein as substrate incubated for 120 mins in presence of [gamma-33ATP by scintillation counting based radiometry assay relative to control.
Chain of Mitogen-activated protein kinase kinase kinase 3 (Homo sapiens) (Q99759 whole entry, the tested form may be a part): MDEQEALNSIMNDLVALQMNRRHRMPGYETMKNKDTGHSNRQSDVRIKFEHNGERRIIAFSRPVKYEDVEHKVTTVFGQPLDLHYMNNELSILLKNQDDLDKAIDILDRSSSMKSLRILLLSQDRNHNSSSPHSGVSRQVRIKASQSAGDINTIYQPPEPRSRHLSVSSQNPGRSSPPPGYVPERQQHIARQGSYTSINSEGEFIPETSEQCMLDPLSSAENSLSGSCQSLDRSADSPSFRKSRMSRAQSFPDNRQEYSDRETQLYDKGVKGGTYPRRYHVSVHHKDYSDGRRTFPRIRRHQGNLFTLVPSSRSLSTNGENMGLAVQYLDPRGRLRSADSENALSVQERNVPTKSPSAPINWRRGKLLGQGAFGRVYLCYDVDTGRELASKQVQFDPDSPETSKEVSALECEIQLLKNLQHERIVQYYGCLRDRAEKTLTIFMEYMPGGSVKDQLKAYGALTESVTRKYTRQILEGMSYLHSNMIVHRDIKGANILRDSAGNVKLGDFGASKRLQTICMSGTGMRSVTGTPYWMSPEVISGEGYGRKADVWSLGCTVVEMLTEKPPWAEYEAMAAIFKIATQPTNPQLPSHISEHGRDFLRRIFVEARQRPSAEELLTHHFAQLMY
Assay [12] deals with Maternal embryonic leucine zipper kinase (Homo sapiens) (UniProt Q14680). The assay can be described thus: Inhibition of recombinant human MELK (1 to 340 residues) assessed as residual activity at 10 uM using KKLNRTLSFAEPG as substrate incubated for 40 mins in presence of [gamma-33ATP by scintillation counting based radiometry assay relative to control.
Assay [13] concerns the target Serine/threonine-protein kinase 26 (Homo sapiens) (UniProt Q9P289). The assay can be described thus: Inhibition of recombinant human MST4 (4 to 304 residues) assessed as residual activity at 10 uM using RLGRDKYKTLRQI as substrate measured after 40 mins in presence of [gamma33P]ATP by scintillation counting based radiometry assay relative to control.
In assay [14] the target is FKBP12A/mTOR (Homo sapiens) (UniProt P62942+P42345). The assay can be described thus: Inhibition of recombinant full length human mTOR/FKBP12 assessed as residual activity at 10 uM measured after 40 mins in presence of [gamma33P]ATP by scintillation counting based radiometry assay relative to control. Type of assay: protein-complex assay.
Chain of FKBP12A/mTOR (Homo sapiens) (P62942 2-108 limits assumed, other chains not shown): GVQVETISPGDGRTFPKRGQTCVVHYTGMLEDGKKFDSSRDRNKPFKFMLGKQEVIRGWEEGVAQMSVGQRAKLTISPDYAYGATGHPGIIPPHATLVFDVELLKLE
Assay [15] deals with Interferon-induced, double-stranded RNA-activated protein kinase (Homo sapiens) (UniProt P19525). Description: Inhibition of recombinant human PKR (252 to end residues) assessed as residual activity at 10 uM using RSRSRSRSRSRSRSR as substrate incubated for 40 mins in presence of [gamma33P]ATP by scintillation counting based radiometry assay relative to control.
The target of assay [16] is Ribosomal protein S6 kinase alpha-6 (Homo sapiens) (UniProt Q9UK32). Description: Inhibition of recombinant full length human Rsk4 assessed as residual activity at 10 uM using LRRASLG as substrate incubated for 40 mins in presence of [gamma33P]ATP by scintillation counting based radiometry assay relative to control.
Chain of Ribosomal protein S6 kinase alpha-6 (Homo sapiens) (Q9UK32 whole entry): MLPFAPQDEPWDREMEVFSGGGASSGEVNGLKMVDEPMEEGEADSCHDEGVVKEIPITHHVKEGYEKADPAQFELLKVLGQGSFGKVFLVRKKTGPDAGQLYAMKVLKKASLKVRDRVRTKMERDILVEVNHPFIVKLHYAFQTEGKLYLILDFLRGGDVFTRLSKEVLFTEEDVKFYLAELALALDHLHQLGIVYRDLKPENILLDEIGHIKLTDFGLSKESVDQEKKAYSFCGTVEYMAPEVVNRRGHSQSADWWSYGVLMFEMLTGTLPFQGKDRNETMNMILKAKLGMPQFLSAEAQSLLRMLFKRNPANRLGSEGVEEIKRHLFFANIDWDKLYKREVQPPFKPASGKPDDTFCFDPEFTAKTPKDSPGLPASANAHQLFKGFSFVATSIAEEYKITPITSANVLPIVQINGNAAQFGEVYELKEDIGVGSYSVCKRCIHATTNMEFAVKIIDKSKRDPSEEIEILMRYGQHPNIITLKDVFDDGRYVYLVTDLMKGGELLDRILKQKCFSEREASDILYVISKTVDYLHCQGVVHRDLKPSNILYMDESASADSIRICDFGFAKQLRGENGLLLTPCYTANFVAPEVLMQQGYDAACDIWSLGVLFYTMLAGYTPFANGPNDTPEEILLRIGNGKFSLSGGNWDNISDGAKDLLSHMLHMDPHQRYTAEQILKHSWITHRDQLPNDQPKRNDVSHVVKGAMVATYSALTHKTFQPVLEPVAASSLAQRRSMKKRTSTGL
For assay [17], the target named is Mitogen-activated protein kinase 14 (Homo sapiens) (UniProt Q16539). The assay can be described thus: Inhibition of recombinant human full length SAPK2a assessed as residual activity at 10 uM using myelin basic protein as substrate incubated for 40 mins in presence of [gamma33P]ATP by scintillation counting based radiometry assay relative to control.
For assay [18], the system named is Serine/threonine-protein kinase TAO3 (Homo sapiens), Q9H2K8 [UNDEFINED MUTATION]. The assay can be described thus: Inhibition of recombinant human TAO3 N47S mutant (1 to 411 residues) assessed as residual activity at 10 uM using myelin basic protein as substrate incubated for 40 mins in presence of [gamma33P]ATP by scintillation counting based radiometry assay relative to control.
Chain of Serine/threonine-protein kinase TAO3 (Homo sapiens), Q9H2K8 [UNDEFINED MUTATION] (Q9H2K8 whole entry, looked up, stated change not applied, the tested form may be a part): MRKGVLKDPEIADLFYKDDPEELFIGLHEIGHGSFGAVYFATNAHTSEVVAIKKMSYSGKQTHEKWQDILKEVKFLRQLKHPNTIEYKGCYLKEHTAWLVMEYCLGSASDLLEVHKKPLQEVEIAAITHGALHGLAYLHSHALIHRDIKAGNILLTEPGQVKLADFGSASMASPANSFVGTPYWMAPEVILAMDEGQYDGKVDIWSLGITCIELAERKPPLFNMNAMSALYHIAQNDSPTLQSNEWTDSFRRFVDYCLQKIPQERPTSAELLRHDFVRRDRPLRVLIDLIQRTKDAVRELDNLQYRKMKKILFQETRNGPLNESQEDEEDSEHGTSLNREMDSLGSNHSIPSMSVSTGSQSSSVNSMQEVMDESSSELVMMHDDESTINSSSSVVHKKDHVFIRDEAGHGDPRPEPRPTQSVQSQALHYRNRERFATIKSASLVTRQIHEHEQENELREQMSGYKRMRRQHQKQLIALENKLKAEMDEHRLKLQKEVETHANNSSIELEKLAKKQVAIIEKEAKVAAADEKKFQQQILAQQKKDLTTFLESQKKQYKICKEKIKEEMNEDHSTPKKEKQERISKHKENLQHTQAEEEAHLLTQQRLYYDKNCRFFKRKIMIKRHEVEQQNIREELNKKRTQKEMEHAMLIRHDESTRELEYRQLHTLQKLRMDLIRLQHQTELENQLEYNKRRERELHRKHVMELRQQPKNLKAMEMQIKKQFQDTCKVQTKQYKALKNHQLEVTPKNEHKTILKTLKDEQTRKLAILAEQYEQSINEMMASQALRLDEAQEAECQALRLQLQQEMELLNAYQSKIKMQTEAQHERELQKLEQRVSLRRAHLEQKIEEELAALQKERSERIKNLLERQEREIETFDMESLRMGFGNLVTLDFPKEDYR

Turning to `C[C@@H](c1ccccc1)n1nnc2cnc3ccc(-c4cnc5[nH]ccc5c4)cc3c21`, the inhibition result in the assay with A549 is “Dose-dependent effect”. Moreover, the Activity in the assay listed under Mus musculus is -1%; in assay [1] it was 64%; in assay [2], 80%; in assay [3], 68%; in assay [4], 63%; in assay [5], 46%. Further, the Activity in [6] stood at 3%; in assay [7] it was 61%; in [8], 66%; in [9], 41%; in assay [10], 9%; in [11] it was 92%. Also, the Activity was 25% in [12]; 69% in [13]; -1% in assay [14]; 81% in assay [15]; 62% in assay [16]; 105% in [17]. Further, the Activity in assay [18] stood at 68%.
